According to ChEMBL document CHEMBL4152211, “Discovery of novel Methylsulfonyl phenyl derivatives as potent human Cyclooxygenase-2 inhibitors with effective anticonvulsant action: Design, synthesis, in-silico, in-vitro and in-vivo evaluation” (Eur J Med Chem, 2018):
Activity calls are given as the source filed them. No cut-off for these calls is given here.

Legend:
[1] = target: T1, Prostaglandin G/H synthase 1 (Ovis aries) (UniProt P05979); assay: Inhibition of ovine COX1 at 10 uM using arachidonic acid as substrate preincubated for 5 mins followed by substrate addition and measured after 2 mins by ADPH probe-based fluorescence assay relative to control
T1 sequence (whole entry): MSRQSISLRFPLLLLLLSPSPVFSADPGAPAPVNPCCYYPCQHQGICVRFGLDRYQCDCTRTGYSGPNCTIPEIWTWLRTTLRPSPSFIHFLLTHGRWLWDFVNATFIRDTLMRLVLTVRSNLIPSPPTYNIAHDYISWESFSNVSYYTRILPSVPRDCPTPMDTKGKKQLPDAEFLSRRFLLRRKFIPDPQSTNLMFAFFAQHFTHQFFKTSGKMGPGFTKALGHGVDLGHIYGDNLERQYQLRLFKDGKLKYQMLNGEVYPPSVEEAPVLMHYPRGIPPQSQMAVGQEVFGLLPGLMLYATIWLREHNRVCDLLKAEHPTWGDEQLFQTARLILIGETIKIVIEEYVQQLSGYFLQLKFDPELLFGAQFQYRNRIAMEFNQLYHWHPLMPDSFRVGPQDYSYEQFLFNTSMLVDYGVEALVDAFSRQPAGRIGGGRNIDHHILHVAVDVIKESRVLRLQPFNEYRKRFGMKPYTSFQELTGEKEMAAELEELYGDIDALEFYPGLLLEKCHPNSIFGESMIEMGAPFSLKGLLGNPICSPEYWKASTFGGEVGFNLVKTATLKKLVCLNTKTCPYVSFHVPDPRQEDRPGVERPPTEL
Procedure, shortened: (§1)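 Kit assay in 100 mM Tris-HCl pH 8.0. Enzyme, heme and inhibitor (DMSO stocks) are incubated 5 min at room temperature. ADPH is added, then arachidonic acid starts the reaction. After 2 min, fluorescence is read at ex 535/em 590 nm. Percent inhibition is taken versus the 100% activity well, background wells included. IC50 is derived from percentage inhibition, mean of three independent experiments.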

[2] = target: T2, Prostaglandin G/H synthase 2 (Homo sapiens) (UniProt P35354); assay: Inhibition of human recombinant COX2 at 10 uM using arachidonic acid as substrate preincubated for 5 mins followed by substrate addition and measured after 2 mins by ADPH probe-based fluorescence assay relative to control; procedure, shortened: as §1
T2 sequence (whole entry): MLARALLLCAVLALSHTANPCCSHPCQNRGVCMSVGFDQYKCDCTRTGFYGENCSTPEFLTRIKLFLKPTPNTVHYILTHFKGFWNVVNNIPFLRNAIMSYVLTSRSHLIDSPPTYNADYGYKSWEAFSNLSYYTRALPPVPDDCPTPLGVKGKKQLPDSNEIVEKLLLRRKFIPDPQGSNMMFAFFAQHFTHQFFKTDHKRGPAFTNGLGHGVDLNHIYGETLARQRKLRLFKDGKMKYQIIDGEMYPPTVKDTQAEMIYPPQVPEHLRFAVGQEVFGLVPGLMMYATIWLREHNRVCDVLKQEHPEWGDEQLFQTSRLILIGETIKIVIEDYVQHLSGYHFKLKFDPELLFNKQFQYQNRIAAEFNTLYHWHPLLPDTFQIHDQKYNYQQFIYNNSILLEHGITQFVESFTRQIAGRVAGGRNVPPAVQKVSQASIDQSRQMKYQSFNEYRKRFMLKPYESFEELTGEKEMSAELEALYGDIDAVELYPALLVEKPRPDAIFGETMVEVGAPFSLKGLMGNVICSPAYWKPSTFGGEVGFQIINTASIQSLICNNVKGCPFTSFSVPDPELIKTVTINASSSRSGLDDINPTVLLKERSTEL

[3] = target: T3, Prostaglandin G/H synthase 2 (Homo sapiens, UniProt P35354); assay: Inhibition of human recombinant COX2 using arachidonic acid as substrate preincubated for 5 mins followed by substrate addition and measured after 2 mins by ADPH probe-based fluorescence assay; procedure, shortened: as §1
T3 sequence (P35354 whole entry): T2 sequence (whole entry)

Mus musculus [4] = assay: Anticonvulsant activity in Swiss albino mouse assessed as protection against subcutaneous pentylenetetrazole-induced seizures at 300 mg/kg, ip administered 0.5 hrs prior to PTZ challenge and measured after 30 mins; type: functional
Procedure, shortened: (§2)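 Male Swiss Albino mice (25–30 g), 6 per group, dosed i.p. with drugs in sterile saline, then challenged with PTZ 85 mg/kg s.c. (CD97), given at 10 ml/kg, 0.5 h or 4 h later. Each animal is observed singly for seizures. Protection is scored as protected/total animals.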

Mus musculus [5] = assay: Anticonvulsant activity in Swiss albino mouse assessed as protection against subcutaneous pentylenetetrazole-induced seizures at 300 mg/kg, ip administered 4 hrs prior to PTZ challenge and measured after 30 mins; type: functional; procedure, shortened: as §2
Mus musculus [6] = assay: Anticonvulsant activity in Swiss albino mouse assessed as protection against subcutaneous pentylenetetrazole-induced seizures at 30 mg/kg, ip administered 0.5 hrs prior to PTZ challenge and measured after 30 mins; type: functional; procedure, shortened: as §2
Mus musculus [7] = assay: Anticonvulsant activity in Swiss albino mouse assessed as protection against subcutaneous pentylenetetrazole-induced seizures at 100 mg/kg, ip administered 0.5 hrs prior to PTZ challenge and measured after 30 mins; type: functional; procedure, shortened: as §2
Mus musculus [8] = assay: Anticonvulsant activity in Swiss albino mouse assessed as protection against subcutaneous pentylenetetrazole-induced seizures at 100 mg/kg, ip administered 4 hrs prior to PTZ challenge and measured after 30 mins; type: functional; procedure, shortened: as §2
Mus musculus [9] = assay: Anticonvulsant activity in Swiss albino mouse assessed as protection against subcutaneous pentylenetetrazole-induced seizures at 30 mg/kg, ip administered 4 hrs prior to PTZ challenge and measured after 30 mins; type: functional; procedure, shortened: as §2
Mus musculus [10] = assay: Anticonvulsant activity in Swiss albino mouse assessed as protection against subcutaneous pentylenetetrazole-induced seizures at 5 mg/kg, ip administered 0.5 hrs prior to PTZ challenge and measured after 30 mins; type: functional; procedure, shortened: as §2
Rattus norvegicus = assay: Antiepileptic activity in rat model of PTZ-induced epileptiogenesis kindling model assessed as decrease of seizure severity at 5 mg/kg, ip measured up to 28 days; type: functional, organism-based
Procedure, shortened: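 Adult male Wistar rats receive PTZ 40 mg/kg i.p. on alternate days for 28 days plus daily i.p. treatment. After each PTZ injection, rats are observed singly for 45 min and scored on the revised Racine scale (stages to 6). Group mean score per week, ±S.D. Statistics are repeated-measures ANOVA with Tukey's test.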

Mus musculus [11] = assay: Anticonvulsant activity in Swiss albino mouse assessed as protection against subcutaneous pentylenetetrazole-induced seizures at 10 mg/kg, ip administered 0.5 hrs prior to PTZ challenge and measured after 30 mins; type: functional; procedure, shortened: as §2
Mus musculus [12] = assay: Anticonvulsant activity in Swiss albino mouse assessed as protection against subcutaneous pentylenetetrazole-induced seizures at 10 mg/kg, ip administered 4 hrs prior to PTZ challenge and measured after 30 mins; type: functional; procedure, shortened: as §2
Mus musculus [13] = assay: Anticonvulsant activity in Swiss albino mouse assessed as protection against subcutaneous pentylenetetrazole-induced seizures at 5 mg/kg, ip administered 4 hrs prior to PTZ challenge and measured after 30 mins; type: functional; procedure, shortened: as §2
Mus musculus [14] = assay: Anticonvulsant activity in Swiss albino mouse assessed as protection against subcutaneous pentylenetetrazole-induced seizures at 1 mg/kg, ip administered 4 hrs prior to PTZ challenge and measured after 30 mins; type: functional; procedure, shortened: as §2
Mus musculus [15] = assay: Anticonvulsant activity in Swiss albino mouse assessed as protection against subcutaneous pentylenetetrazole-induced seizures at 1 mg/kg, ip administered 0.5 hrs prior to PTZ challenge and measured after 30 mins; type: functional; procedure, shortened: as §2

Row | Compound | inhibition [1] | inhibition [2] [%] | IC50 [3] [µM] | also measured
1 | CCNC(=S)NNC(=O)Nc1ccc(S(C)(=O)=O)cc1 | inactive | 32 |  | 
2 | CCCC(CCC)C(=O)[O-].[Na+] [VALPROATE SODIUM] |  |  |  | Activity (Mus musculus [4]): 100%; Activity (Mus musculus [5]): 50%
3 | CS(=O)(=O)c1ccc(NC(=O)NNC(=S)Nc2c(F)cccc2F)cc1 | inactive | 62 | 6.42 | 
4 | CS(=O)(=O)c1ccc(NC(=O)NNC(=S)Nc2cccc(Cl)c2Cl)cc1 | inactive | 46 |  | 
5 | COc1ccc(NC(=S)NNC(=O)Nc2ccc(S(C)(=O)=O)cc2)cc1 | inactive | 62 | 7.15 | 
6 | Cc1cccc(C)c1NC(=S)NNC(=O)Nc1ccc(S(C)(=O)=O)cc1 | inactive | 64 | 3.14 | Activity (Mus musculus [6]): 17%; Activity (Mus musculus [7]): 33%; Activity (Mus musculus [8]): 33%; Activity (Mus musculus [4]): 33%; Activity (Mus musculus [5]): 50%; Activity (Mus musculus [9]): 17%
7 | Cc1ccc(-c2ncc(Cl)cc2-c2ccc(S(C)(=O)=O)cc2)cn1 [ETORICOXIB] |  |  |  | Activity (Mus musculus [10]): 67%; Activity (Rattus norvegicus): Active; Activity (Mus musculus [11]): 50%; Activity (Mus musculus [12]): 50%; Activity (Mus musculus [13]): 67%; Activity (Mus musculus [14]): 50%; Activity (Mus musculus [15]): 50%

Continued, in another order:

Row | inhibition [1] | inhibition [2] [%] | IC50 [3] [µM] | Compound | also measured
8 | inactive | 50 | 12.8 | CS(=O)(=O)c1ccc(NC(=O)NNC(=S)Nc2ccccc2)cc1 | 
9 | inactive | 54 | 12.5 | CS(=O)(=O)c1ccc(NC(=O)NNC(=S)Nc2ccc(F)cc2)cc1 | 
10 | inactive | 70 | 5.32 | CS(=O)(=O)c1ccc(NC(=O)NNC(=S)Nc2ccc(Cl)cc2)cc1 | 
11 | inactive | 22 |  | CS(=O)(=O)c1ccc(NC(=O)NNC(=S)NCCc2ccccc2)cc1 | 
12 | inactive | 21 |  | CS(=O)(=O)c1ccc(NC(=O)NNC(=S)NCc2ccccc2)cc1 | 
